The nature of data set [1]: Half life in rat liver microsomes. Format: ADME, Microsome. The note with it: microsomes. The procedure, abridged:
(§1)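 Rat liver microsomes (0.5 mg/mL protein) in 100 mM potassium phosphate pH 7.4 at 37 °C with 1 mM NADPH. Samples were taken at 0, 5, 15, 30 and 45 min, quenched with cold acetonitrile containing internal standards, and analysed by LC/MS/MS. Half-life and clearance were calculated; two independent experiments in duplicate.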
In general terms: Liver microsomes are vesicles of endoplasmic reticulum, rich in cytochrome P450 enzymes.

Data set [2] has as its target T1, Cannabinoid receptor 1 (Mus musculus, UniProt P47746). Briefly: Allosteric modulator activity at CB1 receptor in mouse cerebellar membranes assessed as suppression of 1 uM CP55,940-induced [35S]GTPgammaS binding incubated for 60 mins by scintillation counting method. Format: functional, cell membranes, Cerebellum, Membrane. On the technique in general: GTPγS is a poorly hydrolysed GTP analogue; its binding reports G protein activation.

Data set [3] can be described thus: Half life in rat liver microsomes in presence of NADPH by LC-MS/MS analysis. The data set is classed as ADME, Microsome. The method in brief: as §1
The nature of data set [4]: Apparent permeability from basolateral to apical side in MDCK-MDR1 cells incubated up to 90 mins by LC-MS/MS analysis. The data set is classed as ADME, cell-based, Canis lupus familiaris. The note with it: dog. The method in brief: (§2)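 MDCK-MDR1 cells were grown 3 days on Transwell supports and preincubated 30 min at 37 °C in HBSS with 10 mM HEPES and 0.25% BSA, pH 7.4, with TEER checked. Test article (10 µM) was added to the apical (A-to-B) or basolateral (B-to-A) donor side at 37 °C with light agitation. Receiver samples were taken at 30, 60 and 90 min for LC-MS/MS. Papp = (dQ/dt)/(A·Ci·60).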

Data set [5] in a line: Clearance in rat liver microsomes in presence of NADPH incubated up to 45 mins by LC-MS/MS analysis. The data set is classed as ADME, Microsome. The method in brief: as §1
Data set [6] addresses T2, Cannabinoid receptor 1 (Homo sapiens, UniProt P21554). Briefly: Agonist activity at human CB1 receptor expressed in CHO-RD-HGA16 cells co-expressing Galpha16 assessed as suppression stimulation of calcium mobilization incubated for 45 mins by Calcium 5 dye based FLIPR assay relative to CP55,940. Format: functional, cell-based. The method in brief: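 CHO-RD-HGA16 cells stably expressing human CB1 (with Galpha16), plated overnight and loaded with Calcium 5 dye for 45 min at 37 °C. […] Compound was added by the FLIPR Tetra at the 10 s point as a single concentration, and fluorescence (485/525 nm) was read every 1 s for 90 s. RFU were expressed as % of CP55,940 Emax.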
For orientation: Calcium assays in cells follow changes in intracellular calcium, usually with a dye or a luminescent sensor.

The target of data set [7] is T3, Cannabinoid receptor 2 (Homo sapiens, UniProt P34972). Briefly: Antagonist activity at human CB2 receptor expressed in CHO cells co-expressing Galpha16 assessed as inhibition of EC80 CP55,940-induced calcium mobilization preincubated for 15 mins followed by […] addition measured at 1 sec interval for 90 secs by calcium-5 dye based FLIPR assay. Format: functional, cell-based. The procedure, abridged: (§3)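 CB2 antagonist mode in stable human CB2-CHO-RD-HGA16 cells. Cells were dye-loaded, then pretreated with compound for 15 min at 37 °C. CP55,940 was added at its EC80 at the 10 s point, and calcium fluorescence was recorded every 1 s over 90 s.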

Data set [8] is described as follows: Apparent permeability from apical to basolateral side in MDCK-MDR1 cells incubated up to 90 mins by LC-MS/MS analysis. Format: ADME, cell-based, Canis lupus familiaris. As to conditions: dog. The method in brief:
as §2

Data set [9] can be described thus: Kinetic solubility in phosphate buffer at 400 uM incubated for 2 hrs by LC-MS/MS analysis. The data set is classed as physicochemical. As to conditions: read-out: Kinetic_solubility. The procedure, abridged: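 A 20 mM DMSO stock was diluted into phosphate buffer to a targeted 400 µM and vortexed 2 h at room temperature. Three independent experiments in duplicate.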

Data set [10] addresses T3, Cannabinoid receptor 2. As to the kind of experiment: Antagonist activity at human CB2 receptor expressed in CHO cells co-expressing Galpha16 assessed as inhibition of EC80 CP55,940-induced calcium mobilization at 10 uM preincubated for 15 mins followed by […] addition measured at 1 sec interval for 90 secs by calcium-5 dye based FLIPR assay relative to CP55,940. The data set is classed as functional, cell-based. The procedure, abridged: as §3

The target in data set [11] is T1, Cannabinoid receptor 1. As to the kind of experiment: Allosteric modulator activity at CB1 receptor in mouse cerebellar membranes assessed as suppression of 100 nM CP55,940-induced [35S]GTPgammaS binding incubated for 60 mins by scintillation counting method. Format: functional, cell membranes, Cerebellum, Membrane.
The target in data set [12] is T2, Cannabinoid receptor 1. As to the kind of experiment: Inverse agonist activity at human CB1 receptor expressed in HEK293 cell membranes assessed as suppression of [35S]GTPgammaS binding at 10 uM incubated for 60 mins by scintillation counting method. The note with it: hek293, 1 h. The method in brief:
(§4)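 Inverse agonism on human CB1-HEK293 membranes: compounds were incubated 60 min with 0.1 nM [35S]GTPγS and 30 µM GDP, with no CP55,940 present. Buffer was Tris/MgCl2/EGTA pH 7.4 with 0.5% BSA, at 30 °C. Binding was read by filtration and scintillation counting and normalized to basal (vehicle = 0%).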

For data set [13], the target named is T1, Cannabinoid receptor 1. As to the kind of experiment: Allosteric antagonist activity at mouse CB1 receptor by GTPgammaS assay. The data set is classed as functional. The method in brief:
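Cerebellar membranes from male ICR mice (6-8 weeks), preincubated 10 min with adenosine deaminase (3 units/ml) in Tris/MgCl2/EGTA buffer, pH 7.4. Membranes (10 µg) pre-equilibrated 30 min with modulator, CP55,940 (100 nM; some also at 1 µM), 30 µM GDP and 0.5% BSA, then 0.1 nM [35S]GTPγS for 60 min at 30 °C.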

For data set [14], the system named is Rattus norvegicus. Briefly: Suppression of drug-induced cocaine-seeking behavior in Sprague-Dawley rat assessed as effect on active responses at 10 mg/kg, ip pretreated 10 mins prior to priming injection of cocaine administered immediately before the start of the reinstatement session. Format: functional, organism-based.
Data set [15] deals with T2, Cannabinoid receptor 1. Briefly: Inverse agonist activity at human CB1 receptor expressed in HEK293 cell membranes assessed as suppression of [35S]GTPgammaS binding up to 10 uM incubated for 60 mins by scintillation counting method. As to conditions: hek293, 1 h. The method in brief: as §4
Data set [16] concerns the target T2, Cannabinoid receptor 1. As to the kind of experiment: Allosteric modulator activity at human CB1 receptor expressed in CHO-RD-HGA16 cells co-expressing Galpha16 assessed as suppression of 100 nM CP55,940-induced calcium mobilization pre-incubated for 15 mins by Calcium 5 dye based FLIPR assay. Format: functional, cell-based.
The nature of data set [17]: Efflux ratio from basolateral to apical side over apical to basolateral side in MDCK-MDR1 cells incubated up to 90 mins by LC-MS/MS analysis. The data set is classed as ADME, cell-based, Canis lupus familiaris. The note with it: dog.
In data set [18] the target is T3, Cannabinoid receptor 2. As to the kind of experiment: Agonist activity at human CB2 receptor expressed in CHO cells co-expressing Galpha16 assessed as increase in calcium mobilization at 10 uM measured at 1 sec interval for 90 secs by calcium-5 dye based FLIPR assay relative to CP55,940. The data set is classed as functional, cell-based.
Data set [19] deals with Rattus norvegicus. Briefly: Suppression of drug-induced cocaine-seeking behavior in Sprague-Dawley rat assessed as effect on inactive responses at 10 mg/kg, ip pretreated 10 mins prior to priming injection of cocaine administered immediately before the start of the reinstatement session. Format: functional, organism-based.

SMILES strings stand for the structures. Converted amounts (≈) assume the structure as drawn. The source made the active and inactive calls. The rule behind the calls is not given here. Where only a bound is given, the exact number is not on record here.

T2 sequence (P21554 whole entry): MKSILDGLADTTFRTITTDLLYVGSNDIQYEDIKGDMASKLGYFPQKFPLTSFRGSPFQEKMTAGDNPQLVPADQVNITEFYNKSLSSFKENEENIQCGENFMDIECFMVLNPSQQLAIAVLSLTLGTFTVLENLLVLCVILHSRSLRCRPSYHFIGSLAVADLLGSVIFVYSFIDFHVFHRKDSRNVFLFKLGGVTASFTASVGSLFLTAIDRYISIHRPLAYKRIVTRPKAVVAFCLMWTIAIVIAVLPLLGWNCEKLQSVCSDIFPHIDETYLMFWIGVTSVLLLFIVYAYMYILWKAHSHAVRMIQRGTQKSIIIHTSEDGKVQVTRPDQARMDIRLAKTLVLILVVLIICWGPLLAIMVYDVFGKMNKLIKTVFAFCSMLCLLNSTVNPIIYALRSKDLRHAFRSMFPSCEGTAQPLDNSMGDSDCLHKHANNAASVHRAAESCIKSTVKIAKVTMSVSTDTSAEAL
T1 sequence (P47746 whole entry): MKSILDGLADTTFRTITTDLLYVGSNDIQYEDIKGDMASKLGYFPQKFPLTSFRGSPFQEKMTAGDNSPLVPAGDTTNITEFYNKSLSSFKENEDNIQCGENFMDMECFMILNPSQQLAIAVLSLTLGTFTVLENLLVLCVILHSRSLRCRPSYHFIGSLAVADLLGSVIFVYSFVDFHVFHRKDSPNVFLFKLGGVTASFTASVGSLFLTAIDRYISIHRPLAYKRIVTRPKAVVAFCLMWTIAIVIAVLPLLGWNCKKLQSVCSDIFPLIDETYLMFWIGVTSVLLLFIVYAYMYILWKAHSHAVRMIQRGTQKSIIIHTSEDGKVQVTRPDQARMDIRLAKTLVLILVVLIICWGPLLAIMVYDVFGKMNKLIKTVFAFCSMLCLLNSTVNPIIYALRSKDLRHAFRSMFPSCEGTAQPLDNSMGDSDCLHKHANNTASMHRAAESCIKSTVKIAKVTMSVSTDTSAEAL
T3 sequence (P34972 whole entry): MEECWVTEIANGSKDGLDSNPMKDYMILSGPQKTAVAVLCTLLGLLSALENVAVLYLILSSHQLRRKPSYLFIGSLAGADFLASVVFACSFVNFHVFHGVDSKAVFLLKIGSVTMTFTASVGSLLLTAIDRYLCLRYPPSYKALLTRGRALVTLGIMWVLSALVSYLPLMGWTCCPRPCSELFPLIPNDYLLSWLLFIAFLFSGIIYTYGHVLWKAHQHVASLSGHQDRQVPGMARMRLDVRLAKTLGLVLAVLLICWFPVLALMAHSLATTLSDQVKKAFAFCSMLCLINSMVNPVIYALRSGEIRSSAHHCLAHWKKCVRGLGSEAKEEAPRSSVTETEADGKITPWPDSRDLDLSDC

In the case of `O=C(Nc1ccc(Cl)cc1)Nc1cccc(-c2cccc(N3CCCC3)n2)c1`, in [1], the t1/2 is given as 13 min. Further, the pIC50 in [2] was 6.91. Besides, in data set [3] (liver microsomes), the half-life was 13.4 min. Further, the Papp was found to be 2.2 ×10⁻⁶ cm/s in data set [4] and 2.6 ×10⁻⁶ cm/s in data set [8]. The microsomal CLint at […] in [5] (liver microsomes, read-out: CLH) was 114 µL/min/mg. Further, in data set [6], the Emax was < 30%. The IC50 in [7] was > 10 µM; in data set [11], 0.288 µM; in data set [13] it was 0.115 µM. For the same compound, the solubility kinetic at 2 h, 400 µM in data set [9] was < 0.5 µM. Further, the inhibition in [10] was < 50%. In [12], the “inhibition (INH)” value is given as “Active”.

As to `O=C(Nc1ccc(Cl)cc1)Nc1ccc(-c2ccccc2)s1`, the result in data set [14] and in data set [19] was inactive. Also, the t1/2 in [3] (microsomes) is 65 min. Further, the apparent permeability (Papp) was 1.1 ×10⁻⁶ cm/s in data set [4] and 1.6 ×10⁻⁶ cm/s in data set [8]. Moreover, the CLH in data set [5] (microsomes, […]) was 22.2 µL/min/mg. Moreover, the “inhibition (INH)” value in [15] is “Not Active”. For the same compound, the IC50 was 0.0068 µM in [16] and > 10 µM in data set [7]. In addition, in data set [17], the Ratio was found to be 0.7. Also, in [18], the Emax is < 10%. The solubility kinetic at 2 h, 400 µM in data set [9] came to 1.5 µM (≈ 0.493 µg/mL). In data set [10], the inhibition was < 50%.

The pIC50 is the IC50 on a negative log10 scale, so that one unit is a factor of ten. The half-life is how long it takes for the measured level to halve. The Papp is a coefficient for how fast a substance crosses the barrier. What is called Emax is the greatest response seen or fitted, relative to the assay's reference. Broadly, the IC50 is the point on the concentration scale where inhibition reaches its midpoint. The term inhibition denotes the percentage by which the read-out fell short of the control.

These data come from ChEMBL document CHEMBL4414612, “Synthesis and Pharmacological Evaluation of 1-Phenyl-3-Thiophenylurea Derivatives as Cannabinoid Type-1 Receptor Allosteric Modulators” (J Med Chem, 2019).
